Assay results taken from ChEMBL document CHEMBL1177781, “Synthesis and SAR of potent inhibitors of the Hepatitis C virus NS3/4A protease: exploration of P2 quinazoline substituents” (Bioorg Med Chem Lett, 2010).

Key:
[1] = Inhibition of HCV 1a NS3/4A protease; parameters: species or system Hepatitis C virus subtype 1a
In short: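 Enzyme inhibition was determined as Ki against recombinant full-length NS3 enzyme, following a literature procedure, in an external laboratory.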

[2] = tested on: Hepatitis C virus; assay: Antiviral activity against HCV1b infected in human Huh7 cells assessed as inhibition viral subgenomic replication; format: functional, organism-based, Hepacivirus hominis; conditions: genotype 1b, Huh-7
In short: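 Cell-based EC50 was measured in Huh7 cells carrying the subgenomic bicistronic HCV replicon clone ET, with a luciferase read-out.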

[3] = tested on: Liver microsomes; assay: Intrinsic clearance in human liver microsomes; format: ADME, Microsome
In short: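 Metabolic stability in human liver microsomes was expressed as intrinsic clearance (Cl_int, µL/min/mg).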

[4] = Apparent permeability across human Caco-2 cells; format: ADME, cell-based
[5] = (§1) Clearance in Sprague-Dawley rat at 2 mg/kg, iv; format: ADME, organism-based; parameters: dose 2 mg/kg, route intravenous; conditions: Sprague-Dawley, in vivo
In short: (§2)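 Male Sprague–Dawley rats (n = 2 per route) received a single intravenous dose (2 mg base-equiv/kg) or an oral dose. Mean plasma levels were followed to derive Cl, Vdss, AUC, Cmax, Tmax, T1/2 and F. Liver-to-plasma ratio was determined at 6 h.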

[6] = AUC in Sprague-Dawley rat at 10 mg/kg, po; format: ADME, organism-based; parameters: dose 10 mg/kg, route oral; conditions: plasma; in short: as §2
[7] = Cmax in Sprague-Dawley rat at 10 mg/kg, po; format: ADME, organism-based; parameters: dose 10 mg/kg, route oral; conditions: in vivo; in short: as §2
[8] = Tmax in Sprague-Dawley rat at 10 mg/kg, po; format: ADME, organism-based; parameters: dose 10 mg/kg, route oral; conditions: in vivo; in short: as §2
[9] = Half life in Sprague-Dawley rat at 10 mg/kg, po; format: ADME, organism-based; parameters: dose 10 mg/kg, route oral; conditions: in vivo; in short: as §2
[10] = Oral bioavailability in Sprague-Dawley rat at 10 mg/kg; format: ADME, organism-based; conditions: in vivo; in short: as §2
[11] = tested on: Rattus norvegicus; assay: as §1; format: ADME, organism-based; parameters: dose 2 mg/kg, route intravenous; conditions: in vivo; in short: as §2
[12] = tested on: Rattus norvegicus; assay: AUC in Sprague-Dawley rat at 2 mg/kg, iv; format: ADME, organism-based, Plasma; parameters: dose 2 mg/kg, route intravenous; conditions: in vivo; in short: as §2
[13] = Ratio of drug level in liver to plasma in Sprague-Dawley rat at 2 mg/kg, iv after 6 hrs; format: ADME, organism-based; parameters: dose 2 mg/kg, route intravenous; in short: as §2
[14] = Ratio of drug level in liver to plasma in Sprague-Dawley rat at 10 mg/kg, po after 6 hrs; format: ADME, organism-based; parameters: dose 10 mg/kg, route oral; in short: as §2

CN1CCCC/C=C\[C@@H]2C[C@@]2(C(=O)NS(=O)(=O)C2CC2)NC(=O)[C@@H]2C[C@@H](Oc3nc(-c4ccccc4)nc4ccccc34)C[C@H]2C1=O
Ki [1]: 0.4 nM
EC50 [2]: 52 nM
CL [3]: 58 µL/min
Papp [4]: 21 ×10⁻⁶ cm/s

CN1CCCC/C=C\[C@@H]2C[C@@]2(C(=O)NS(=O)(=O)C2CC2)NC(=O)[C@@H]2C[C@@H](Oc3nc(N4CCOCC4)nc4ccccc34)C[C@H]2C1=O
Ki [1]: 6.2 nM
EC50 [2]: 390 nM

CN1CCN(c2nc(O[C@@H]3C[C@H]4C(=O)N[C@]5(C(=O)NS(=O)(=O)C6CC6)C[C@H]5/C=C\CCCCN(C)C(=O)[C@@H]4C3)c3ccccc3n2)CC1
Ki [1]: 1.2 nM
EC50 [2]: 830 nM

CC(C)c1csc(-c2nc(O[C@@H]3C[C@H]4C(=O)N[C@]5(C(=O)NS(=O)(=O)C6CC6)C[C@H]5/C=C\CCCCN(C)C(=O)[C@@H]4C3)c3ccccc3n2)n1
Ki [1]: 0.8 nM
EC50 [2]: 120 nM

COc1ccc2c(O[C@@H]3C[C@H]4C(=O)N[C@]5(C(=O)NS(=O)(=O)C6CC6)C[C@H]5/C=C\CCCCN(C)C(=O)[C@@H]4C3)nc(-c3ccccc3)nc2c1
Ki [1]: 0.4 nM
EC50 [2]: 14 nM
CL [3]: 88 µL/min
Papp [4]: 13 ×10⁻⁶ cm/s

COc1ccc2c(O[C@@H]3C[C@H]4C(=O)N[C@]5(C(=O)NS(=O)(=O)C6CC6)C[C@H]5/C=C\CCCCN(C)C(=O)[C@@H]4C3)nc(-c3nc(C(C)C)cs3)nc2c1
Ki [1]: 1.2 nM
EC50 [2]: 58 nM
CL [3]: 76 µL/min

COc1ccc2c(O[C@@H]3C[C@H]4C(=O)N[C@]5(C(=O)NS(=O)(=O)C6CC6)C[C@H]5/C=C\CCCCN(C)C(=O)[C@@H]4C3)nc(-c3ccc(F)cc3)nc2c1
Ki [1]: 0.2 nM
EC50 [2]: 11 nM
CL [3]: 32 µL/min
Papp [4]: 20 ×10⁻⁶ cm/s

COc1ccc2c(O[C@@H]3C[C@H]4C(=O)N[C@]5(C(=O)NS(=O)(=O)C6CC6)C[C@H]5/C=C\CCCCN(C)C(=O)[C@@H]4C3)nc(-c3ccccc3)nc2c1C
Ki [1]: 0.1 nM
EC50 [2]: 5 nM
CL [3]: < 6 µL/min
Papp [4]: 13 ×10⁻⁶ cm/s
clearance [5]: 16.7 mL/min/kg
AUC [6]: 3.3 µM·h
Cmax [7]: 660 nM
Tmax [8]: 2 h
half-life [9]: 3.8 h
bioavailability [10]: 40%

COc1ccc(-c2nc(O[C@@H]3C[C@H]4C(=O)N[C@]5(C(=O)NS(=O)(=O)C6CC6)C[C@H]5/C=C\CCCCN(C)C(=O)[C@@H]4C3)c3ccc(OC)c(C)c3n2)cc1
Ki [1]: 0.6 nM
EC50 [2]: 8 nM
CL [3]: 11 µL/min
Papp [4]: 9 ×10⁻⁶ cm/s

COc1ccc2c(O[C@@H]3C[C@H]4C(=O)N[C@]5(C(=O)NS(=O)(=O)C6CC6)C[C@H]5/C=C\CCCCN(C)C(=O)[C@@H]4C3)ncnc2c1C
Ki [1]: > 1000 nM
EC50 [2]: > 1000 nM

COc1ccc2c(O[C@@H]3C[C@H]4C(=O)N[C@]5(C(=O)NS(=O)(=O)C6CC6)C[C@H]5/C=C\CCCCN(C)C(=O)N4C3)nc(-c3ccccc3)nc2c1C
Ki [1]: 0.2 nM
EC50 [2]: 11 nM
CL [3]: 17 µL/min
Papp [4]: 26 ×10⁻⁶ cm/s
CL [11]: 11.5 mL/min/kg
AUC [12]: 8.4 µM·h
Kp at 6 h [13]: 38
AUC [6]: 15 µM·h
Cmax [7]: 3400 nM
Tmax [8]: 5 h
bioavailability [10]: 73%
Kp at 6 h [14]: 32

COc1ccc2c(O[C@@H]3C[C@H]4C(=O)N[C@]5(C(=O)NS(=O)(=O)C6CC6)C[C@H]5/C=C\CCCCN(C)C(=O)N4C3)nc(-c3ccc(F)cc3)nc2c1C
Ki [1]: 0.3 nM
EC50 [2]: 16 nM
CL [3]: < 6 µL/min
Papp [4]: 32 ×10⁻⁶ cm/s
clearance [5]: 9.33 mL/min/kg
AUC [6]: 11 µM·h
Cmax [7]: 2600 nM
Tmax [8]: 5 h
Kp at 6 h [14]: 42

COc1ccc(-c2nc(O[C@@H]3C[C@H]4C(=O)N[C@]5(C(=O)NS(=O)(=O)C6CC6)C[C@H]5/C=C\CCCCN(C)C(=O)N4C3)c3ccc(OC)c(C)c3n2)cc1
Ki [1]: 0.6 nM
EC50 [2]: 3 nM
CL [3]: 8 µL/min
Papp [4]: 33 ×10⁻⁶ cm/s

COc1ccc2c(O[C@@H]3C[C@H]4C(=O)N[C@]5(C(=O)NS(=O)(=O)C6CC6)C[C@H]5/C=C\CCCCN(C)C(=O)N4C3)nc(-c3cccc(C)n3)nc2c1C
Ki [1]: 0.9 nM
EC50 [2]: 130 nM

COc1ccc2c(O[C@@H]3C[C@H]4C(=O)N[C@]5(C(=O)NS(=O)(=O)C6CC6)C[C@H]5/C=C\CCCCN(C)C(=O)N4C3)nc(-c3cccnc3)nc2c1C
Ki [1]: 2.8 nM
EC50 [2]: 13 nM

COc1ccc2c(O[C@@H]3C[C@H]4C(=O)N[C@]5(C(=O)NS(=O)(=O)C6CC6)C[C@H]5/C=C\CCCCN(C)C(=O)N4C3)nc(-c3ccncc3)nc2c1C
Ki [1]: 0.2 nM
EC50 [2]: 7 nM
CL [3]: 14 µL/min
Papp [4]: 0.4 ×10⁻⁶ cm/s

COc1ccc2c(O[C@@H]3C[C@H]4C(=O)N[C@]5(C(=O)NS(=O)(=O)C6CC6)C[C@H]5/C=C\CCCCCNC(=O)N4C3)nc(-c3ccccc3)nc2c1C
Ki [1]: 0.3 nM
EC50 [2]: 23 nM
CL [3]: 26 µL/min
Papp [4]: 38 ×10⁻⁶ cm/s

COc1ccc2c(O[C@@H]3C[C@H]4C(=O)N[C@]5(C(=O)NS(=O)(=O)C6CC6)C[C@H]5/C=C\CCCCCNC(=O)N4C3)nc(-c3ccc(F)cc3)nc2c1C
Ki [1]: 0.2 nM
EC50 [2]: 16 nM
CL [3]: 20 µL/min
Papp [4]: 32 ×10⁻⁶ cm/s
clearance [5]: 26.7 mL/min/kg
Kp at 6 h [13]: 2.5
AUC [6]: 1.7 µM·h
Cmax [7]: 390 nM
Tmax [8]: 2 h
bioavailability [10]: 38%
Kp at 6 h [14]: 100
